In brackets after ≈: the same amount, converted by molar mass. Activity calls are given as the source filed them. No cut-off for these calls is given here.
Legend:
Leishmania donovani [1] = assay: Antileishmanial activity against Leishmania donovani MHOM/IN/1983/AG83 promastigotes infected BALB/c mouse assessed as reduction in spleen parasite burden at 5.5 mg/kg, ip administered two times per week for 4 weeks relative to control; format: functional; design: scale not given: the % may be the effect or the level left; details: route intraperitoneal
Procedure, shortened: (§1)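 BALB/c mice (4-6 weeks) were infected iv with 2 × 10^7 freshly transformed promastigotes. One month later, groups were dosed ip in 0.2% Tween 80 in PBS (0.02 M), twice weekly for one month (8 doses); controls got vehicle only. Mice were killed one month post-treatment and spleen and liver were weighed. Parasite load came from Giemsa impression smears as organ weight (mg) × amastigotes per cell nucleus × 2 × 10^5. Values are mean ± S.E. of 5 mice; unpaired t-test.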

Leishmania donovani [2] = assay: Antileishmanial activity against Leishmania donovani MHOM/IN/1983/AG83 promastigotes infected BALB/c mouse assessed as spleen weight at 5.5 mg/kg, ip administered two times per week for 4 weeks; format: functional; details: route intraperitoneal; procedure, shortened: as §1
Mus musculus = assay: Toxicity in BALB/c mouse assessed as effect on serum glutamate oxaloacetate transaminase levels at 12.5 mg/kg, ip administered two times per week for 4 weeks; format: organism-based; design: dose 12.5 mg/kg, route intraperitoneal; details: in vivo, 672 h
Procedure, shortened: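 Normal BALB/c mice were dosed ip twice per week for 4 weeks. Blood was collected one month after treatment, and serum SGPT and SGOT (IU/l) and blood urea (mg/dl) were measured with commercial kits and compared with untreated normal mice.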

Staphylococcus aureus [3] = assay: Antibacterial activity against Staphylococcus aureus ML6 at 5 ug/ml after 24 hrs by agar dilution method; format: functional, organism-based
Procedure, shortened: (§2)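 Agar dilution MIC. Compound dissolved in sterile 0.2% DMSO, diluted in distilled water and mixed into molten nutrient agar (pH 7.2–7.4) at 5, 10, 25, 50; plate with 0.2% DMSO as control. Gram-positives grown 18 h in nutrient broth, Gram-negatives in peptone water. Stationary-phase suspension set to 0.5 McFarland, diluted 1:100, spot-inoculated at about 10^5 CFU per loopful. Plates held 24 h at 37 °C (up to 72 h if needed). MIC is the lowest level with no growth.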

Staphylococcus aureus [4] = assay: Antibacterial activity against Staphylococcus aureus ML145 at 5 ug/ml after 24 hrs by agar dilution method; format: functional; details: ML145, 24 h; procedure, shortened: as §2
Salmonella typhimurium [5] = assay: Antibacterial activity against Salmonella Typhimurium NCTC 74 at 5 ug/ml after 24 hrs by agar dilution method; format: functional, organism-based; details: Salmonella enterica subsp. enterica serovar Typhimurium; procedure, shortened: as §2
Salmonella typhimurium [6] = assay: Antibacterial activity against Salmonella Typhimurium NCTC 74 at 25 ug/ml after 24 hrs by agar dilution method; format: functional, organism-based; details: Salmonella enterica subsp. enterica serovar Typhimurium; procedure, shortened: as §2
Salmonella typhimurium [7] = assay: Antibacterial activity against Salmonella Typhimurium NCTC 74 at 50 ug/ml after 24 hrs by agar dilution method; format: functional, Salmonella enterica subsp. enterica serovar Typhimurium; details: Salmonella enterica, NCTC 74, 24 h; procedure, shortened: as §2
Shigella dysenteriae [8] = assay: Antibacterial activity against Shigella dysenteriae 6 NCTC 100/54 at 25 ug/ml after 24 hrs by agar dilution method; format: functional, organism-based
Escherichia coli [9] = assay: Antibacterial activity against Escherichia coli K-12 Row at 5 ug/ml after 24 hrs by agar dilution method; format: functional, organism-based; procedure, shortened: as §2
Escherichia coli [10] = assay: Antibacterial activity against Escherichia coli K-12 Row after 24 hrs by agar dilution method; format: functional; procedure, shortened: as §2
Escherichia coli [11] = assay: Antibacterial activity against Escherichia coli ATCC 25938 at 25 ug/ml after 24 hrs by agar dilution method; format: functional, organism-based; procedure, shortened: as §2
Vibrio cholerae [12] = assay: Antibacterial activity against Vibrio cholerae 569B at 10 ug/ml after 24 hrs by agar dilution method; format: functional, organism-based
Vibrio cholerae [13] = assay: Antibacterial activity against Vibrio cholerae 569B at 50 ug/ml after 24 hrs by agar dilution method; format: functional
Vibrio cholerae [14] = assay: Antibacterial activity against Vibrio cholerae 582 after 24 hrs by agar dilution method; format: functional; details: Vibrio cholerae, 582, 24 h
Proteus mirabilis [15] = assay: Antibacterial activity against Proteus mirabilis 7 after 24 hrs by agar dilution method; format: functional; details: Proteus mirabilis, 7, 24 h; procedure, shortened: as §2
Staphylococcus aureus [16] = assay: Antibacterial activity against Staphylococcus aureus ML145 ug/ml after 24 hrs by agar dilution method; format: functional; details: ML145, 24 h; procedure, shortened: as §2
Bacillus licheniformis = assay: Antibacterial activity against […] Bacillus licheniformis NCTC 10341 at 25 ug/ml after 24 hrs by agar dilution method; format: functional, organism-based; procedure, shortened: as §2
Proteus mirabilis [17] = assay: Antibacterial activity against Proteus mirabilis 175 at 5 ug/ml after 24 hrs by agar dilution method; format: functional, organism-based; procedure, shortened: as §2
Pseudomonas aeruginosa [18] = assay: Antibacterial activity against Pseudomonas aeruginosa ATCC 27853 at 50 ug/ml after 24 hrs by agar dilution method; format: functional; details: ATCC 27853, 24 h; procedure, shortened: as §2
Pseudomonas aeruginosa [19] = assay: Antibacterial activity against Pseudomonas aeruginosa ATCC 27853 after 24 hrs by agar dilution method; format: functional; details: ATCC 27853, 24 h; procedure, shortened: as §2
Shigella dysenteriae [20] = assay: Antibacterial activity against Shigella dysenteriae 7 NCTC 519/66 at 10 ug/ml after 24 hrs by agar dilution method; format: functional; details: 7 NCTC 519/66, 24 h
Shigella dysenteriae [21] = assay: Antibacterial activity against Shigella dysenteriae 7 NCTC 519/66 at 25 ug/ml after 24 hrs by agar dilution method; format: functional; details: 7 NCTC 519/66, 24 h
Shigella dysenteriae [22] = assay: Antibacterial activity against Shigella dysenteriae 7 NCTC 519/66 at 50 ug/ml after 24 hrs by agar dilution method; format: functional; details: 7 NCTC 519/66, 24 h
Leishmania donovani [23] = assay: Antileishmanial activity against Leishmania donovani MHOM/IN/1983/AG83 promastigotes assessed as induction of membrane blebbing at 2 ug/ml after 2 hrs by transmission electron microscopy; format: functional, organism-based
Procedure, shortened: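 Log-phase promastigotes, grown at 22 °C in M199 with 10% FBS, were exposed for 2 h to the compound; controls received 0.1% DMSO alone. Cells were then sectioned, stained on copper grids with uranyl acetate and lead acetate for 10-15 min each, and examined by TEM for ultrastructural changes.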

[24] = Down regulation of IL6 release Leishmania donovani MHOM/IN/1983/AG83 infected interferon gamma-stimulated golden Syrian hamster peritoneal macrophages; format: functional, cell-based; details: Mesocricetus auratus; Macrophage
[25] = Down regulation of TNFalpha release Leishmania donovani MHOM/IN/1983/AG83 infected bacterial liposaccharide-stimulated golden Syrian hamster peritoneal macrophages; format: functional, cell-based; details: Mesocricetus auratus; Macrophage
Leishmania donovani [26] = assay: Antileishmanial activity against Leishmania donovani MHOM/IN/1983/AG83 promastigotes after 4 hrs by MTT assay; format: functional, organism-based; details: MHOM/IN/1983/AG83, 4 h
Procedure, shortened: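 AG83 promastigotes kept at 22 °C in M199 + 10% FBS. Log-phase cells (2×10^6/ml) exposed 2 h at 22 °C to 1, 3, 5, 7, 10, 15 compound; DMSO at 0.1% final. Cells washed with PBS, incubated 4 h at 22 °C with MTT (2 mg/ml). Formazan dissolved in DMSO and read at 570 nm; % lysis computed, IC50 by linear regression.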

[27] = Toxicity against golden Syrian hamster peritoneal macrophages; format: cell-based, Mesocricetus auratus; details: macrophage

## Clc1ccc(OCOc2ccc(Cl)c3cccnc23)c2ncccc12
Leishmania donovani [1]
  Activity: 75%
Leishmania donovani [2]
  Activity: 175 mg
Mus musculus
  Activity: Non-toxic
Staphylococcus aureus [3]
  Activity: inactive
Staphylococcus aureus [4]
  inhibition at 5 µg/mL: 100%
Salmonella typhimurium [5]
  Activity: inactive
Salmonella typhimurium [6]
  Activity: inactive
Salmonella typhimurium [7]
  inhibition at 50 µg/mL: 100%
Shigella dysenteriae [8]
  Activity: inactive
Escherichia coli [9]
  Activity: inactive
Escherichia coli [10]
  MIC: 50 µg/mL (≈ 135 µM)
Escherichia coli [11]
  Activity: inactive
Vibrio cholerae [12]
  Activity: inactive
Vibrio cholerae [13]
  inhibition at 50 µg/mL: 100%
Vibrio cholerae [14]
  MIC: 5 µg/mL (≈ 13.5 µM)
Proteus mirabilis [15]
  MIC: 50 µg/mL (≈ 135 µM)
Staphylococcus aureus [16]
  MIC: 5 µg/mL (≈ 13.5 µM)
Bacillus licheniformis
  Activity: inactive
Proteus mirabilis [17]
  Activity: inactive
Pseudomonas aeruginosa [18]
  inhibition at 50 µg/mL: 100%
Pseudomonas aeruginosa [19]
  MIC: 25 µg/mL (≈ 67.3 µM)
Shigella dysenteriae [20]
  inhibition at 10 µg/mL: 100%
Shigella dysenteriae [21]
  inhibition at 25 µg/mL: 100%
Shigella dysenteriae [22]
  inhibition at 50 µg/mL: 100%
Leishmania donovani [23]
  Activity: Active
[24]
  Activity: Active
[25]
  Activity: Active
Leishmania donovani [26]
  IC50: 2 µg/mL (≈ 5.39 µM)
[27]
  Activity: > 80 µg/mL

Source: ChEMBL document CHEMBL1153864, “Phase transfer catalyzed synthesis of bis-quinolines: antileishmanial activity in experimental visceral leishmaniasis and in vitro antibacterial evaluation” (Eur J Med Chem, 2009)
